An excerpt weighted towards active compounds, which were near 3.7% of everything screened.
KCNQ1 block: inhibitors of human KCNQ1 channel, primary screen, cell-based, thallium flux, high-throughput | Potassium voltage-gated channel subfamily KQT member 1 (Homo sapiens), P51787 | CHO-K1 KCNQ1, FluxOR thallium flux fluorescence; active compounds read high | B-score at 10 µM | actives 1.3% (n = 310,000);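 active = compounds whose thallium flux B-score, printed positive for inhibition, exceeds three library SD while starting fluorescence stays within three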;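 also: channel opened by potassium depolarization with thallium stimulus after 20 min compound exposure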
Kir21 block: inhibitors of mouse Kir2.1 inward-rectifier potassium channel. Inward rectifier potassium channel 2 (Mus musculus), P35561. HEK293-Kir2.1, FluxOR thallium flux fluorescence; active compounds read low. B-score at 10 µM. actives 0.85% (n = 310,000);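 active = fluorescence ratio B-score at or below minus 3 SD of library scores, with starting-brightness B-score within 2 SD, cut at about -4.2 in these data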;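 also: channel flux triggered by added potassium and thallium sulfate stimulus; B-score of peak minus minimum fluorescence over baseline after thallium stimulus; more negative B-score means stronger Kir2.1 block with less thallium influx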
KCNK3 inh: human KCNK3 channel inhibitors, primary screen, CHO cells, FluxOR thallium flux, B-score. Potassium channel subfamily K member 3 (Homo sapiens), O14649. FluxOR fluorescence; active compounds read low. B-score at 10 µM. actives 0.84% (n = 340,000). AID 602410, 2012;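 active = B-score under library mean minus 4 SD, starting fluorescence ratio at most library mean plus 5 SD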;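 also: more negative B-score means stronger inhibition of thallium flux through KCNK3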
KCNK9 block: KCNK9 potassium channel inhibitors, primary screen, HEK293 cells, thallium flux; B-score at 10 µM; Potassium channel subfamily K member 9 (Homo sapiens), Q9NPC2; FluxOR thallium flux fluorescence; active compounds read low; actives 1.2% (n = 310,000);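 active = ratio B-score over 3 SD below the library mean, with starting fluorescence within 5 SD of its mean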;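 also: negative B-score means less thallium flux so channel inhibition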
Target sequence (Q9NPC2 whole entry, looked up): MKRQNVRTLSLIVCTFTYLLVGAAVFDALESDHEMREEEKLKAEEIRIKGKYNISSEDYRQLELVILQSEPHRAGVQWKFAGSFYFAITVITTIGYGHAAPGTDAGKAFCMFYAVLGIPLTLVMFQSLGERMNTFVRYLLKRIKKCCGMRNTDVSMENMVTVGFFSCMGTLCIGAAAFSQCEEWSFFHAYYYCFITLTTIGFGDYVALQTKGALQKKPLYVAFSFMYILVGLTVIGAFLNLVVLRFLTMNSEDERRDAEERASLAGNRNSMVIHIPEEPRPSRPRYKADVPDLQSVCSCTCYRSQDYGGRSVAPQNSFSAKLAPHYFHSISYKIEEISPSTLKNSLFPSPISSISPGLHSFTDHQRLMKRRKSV
KCNQ1 pot: potentiators or activators of KCNQ1 channel, primary screen, cell-based, thallium flux, high-throughput; CHO-K1 KCNQ1, thallium flux FluxOR fluorescence; active compounds read high; actives 0.35% (n = 310,000); Potassium voltage-gated channel subfamily KQT member 1 (Homo sapiens), P51787; AID 2648, 2010; B-score at 10 µM;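 active = fluorescence ratio B-score, a plate-corrected score, at least three library SD, with initial intensity B-score within 5 SD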
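Test system: CHO-K1 cells stably expressing KCNQ1 / Medium: assay buffer / Also added: depolarizing K+/Tl+ stimulus, K2SO4 and Tl2SO4 each 12.5 mM in 5x stock / Incubation: 90 min dye loading and 20 min compound exposure, both at room temperature / Signal: thallium influx via FluxOR fluorescence, kinetic imaging / Evaluation: B score of baseline-normalized fluorescence ratio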
hERG rescue: hERG rescue from dofetilide block, primary screen, cell-based, CHO-hERG, FluxOR thallium flux, dofetilide IC70; activation (rescue from dofetilide block), less the hit threshold, % at 10 µM; dofetilide IC70 present; Voltage-gated inwardly rectifying potassium channel KCNH2 (Homo sapiens), Q12809; actives 0.51% (n = 310,000); AID 1511, 2009;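 active = activation above the mean of controls blocked by dofetilide plus 5 SD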;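 also: thallium influx through hERG after potassium depolarization seen as dye fluorescence rise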
Active calls of the source: *.

`C/C(=N\OCc1ccccc1C#N)c1cc2ccccc2o1` gave KCNQ1 block inactive, Kir21 block 0.54, KCNK3 inh inactive, KCNK9 block -7.13*, KCNQ1 pot inactive and hERG rescue -5.0.
For CC(C)(O)C(=O)NNC(=S)Nc1cccc(C(F)(F)F)c1 the results were KCNQ1 block 7*, Kir21 block 1.53, KCNK3 inh inactive, KCNK9 block inactive, KCNQ1 pot inactive and hERG rescue -2.1.
`Cc1ccc(NC(=O)C(OC(=O)c2ccccc2Cl)c2ccccc2)cc1Cl` (stereo not drawn) gave KCNQ1 block inactive, Kir21 block -1.41, KCNK3 inh inactive, KCNK9 block inactive, KCNQ1 pot inactive and hERG rescue -2.9.
CCOC(=O)/C(C)=N/NC(=O)c1ccc([N+](=O)[O-])cc1 was read as KCNQ1 block inactive, Kir21 block -1.61, KCNK3 inh inactive, KCNK9 block inactive, KCNQ1 pot 11* and hERG rescue 10.5*.
`CC(NCC(=O)Nc1ccccc1C(=O)NC1CC1)c1ccco1` (stereo not drawn) gave KCNK3 inh inactive.
`CCOc1cccc(C2/C(=C(/O)c3ccc4c(c3)CC(C)O4)C(=O)C(=O)N2Cc2ccncc2)c1` (stereo not drawn) gave KCNQ1 block inactive, Kir21 block -0.06, KCNK3 inh inactive, KCNK9 block inactive, KCNQ1 pot inactive and hERG rescue -9.8.
For O=C(CNC(=O)C12CC3CC(CC(C3)C1)C2)OCc1cc(=O)n2cc(Br)ccc2n1 the results were KCNQ1 block inactive, Kir21 block -0.45, KCNK3 inh inactive, KCNK9 block inactive, KCNQ1 pot inactive and hERG rescue 6.1*.
Screening CC[n+]1ccc(/C=C/c2ccc(N(C)C)cc2)c2ccccc21 returned KCNK3 inh -9.93*.
Screening CC(C)n1c(SCC(=O)Nc2nncs2)nnc1-c1ccco1 returned KCNQ1 block inactive, Kir21 block 0.95, KCNK9 block inactive, KCNQ1 pot inactive and hERG rescue -6.6.
For N#CC1C=Cc2ccccc2N1C(=O)c1ccccc1 (stereo not drawn) the results were KCNQ1 block inactive, Kir21 block -0.95, KCNK3 inh inactive, KCNK9 block -7.26*, KCNQ1 pot inactive and hERG rescue -3.6.
`CC(=O)Nc1ccc2nc(NC(=O)c3ccc([N+](=O)[O-])o3)sc2c1` gave KCNQ1 block inactive, Kir21 block -0.11, KCNK3 inh inactive, KCNK9 block inactive, KCNQ1 pot inactive and hERG rescue 3.5.
For N=c1sccn1CC(=O)Nc1cccc(Oc2ccccc2)c1 the results were KCNQ1 block inactive, Kir21 block -4.26*, KCNK3 inh inactive, KCNK9 block inactive, KCNQ1 pot inactive and hERG rescue -7.0.
`Nc1nonc1-c1nc2ccccc2n1CC(=O)Nc1ccccc1` gave KCNQ1 block inactive, Kir21 block -2.69, KCNK3 inh inactive, KCNK9 block inactive, KCNQ1 pot inactive and hERG rescue -3.8.
O=C(Nc1cccc(C(F)(F)F)c1)c1csc(-c2ccncc2)n1 was read as KCNQ1 block inactive, Kir21 block 1.36, KCNK3 inh inactive, KCNK9 block inactive, KCNQ1 pot inactive and hERG rescue -9.7.
`COc1ccc(NC(=O)Nc2c(O)ccc3ccccc23)cc1` gave KCNQ1 block inactive, Kir21 block 0.51, KCNK3 inh inactive, KCNK9 block inactive, KCNQ1 pot inactive and hERG rescue -7.2.
`CC1CC(C)CN(CCCNC(=O)c2cc3c(s2)-c2ccccc2OC3)C1` (stereo not drawn) gave KCNQ1 block 6*, Kir21 block -2.47, KCNK3 inh inactive, KCNK9 block inactive, KCNQ1 pot inactive and hERG rescue -13.0.
For COc1cccc(/C=C2\SC(=O)N(CC(=O)NCCCn3ccnc3)C2=O)c1 the results were KCNQ1 block inactive, Kir21 block -2.01, KCNK3 inh inactive, KCNK9 block inactive, KCNQ1 pot inactive and hERG rescue -7.3.
For CCOC(=O)n1c(=O)n(Cc2ccc(Cl)c(Cl)c2)c2ccccc21 the results were KCNQ1 block inactive, Kir21 block 0.25, KCNK3 inh inactive, KCNK9 block -7.37*, KCNQ1 pot inactive and hERG rescue -6.5.
Nc1nc(=O)n(C2CCCCO2)cc1Br (stereo not drawn) was read as KCNK3 inh inactive.
CN(CC(=O)NCc1ccccc1)Cc1ccc(Cl)cc1 was read as KCNQ1 block inactive, Kir21 block -1.4, KCNK3 inh inactive, KCNK9 block inactive, KCNQ1 pot inactive and hERG rescue -4.3.
CCOc1ccc(Br)cc1S(=O)(=O)Nc1ccc(C(=O)Nc2ccc(C)cc2)cc1 was read as KCNQ1 block inactive, Kir21 block 0.44, KCNK3 inh inactive, KCNK9 block -7.07*, KCNQ1 pot inactive and hERG rescue -3.5.
Screening CNC(=O)c1ccc(NC(=O)C2CCN(c3ncnc4sc(C)c(C)c34)CC2)cc1 returned KCNQ1 block inactive, Kir21 block -0.21, KCNK3 inh inactive, KCNK9 block inactive, KCNQ1 pot inactive and hERG rescue 0.5.
For Cc1ccccc1OCC(=O)Nc1cccc(C(=O)O)c1 the results were KCNQ1 block inactive, Kir21 block 1.52, KCNK3 inh inactive, KCNK9 block inactive, KCNQ1 pot inactive and hERG rescue 5.5*.
`CCCCCN(C(=O)CCC(=O)OC(C)C(=O)c1ccc(CC)cc1)c1c(N)n(CCCC)c(=O)[nH]c1=O` (stereo not drawn) gave KCNK3 inh inactive.
`CC1(C)OC(=O)C(=CNNc2c(Cl)cc(Cl)cc2Cl)C(=O)O1` gave KCNQ1 block inactive, Kir21 block 0.55, KCNK3 inh inactive, KCNK9 block inactive, KCNQ1 pot inactive and hERG rescue -3.9.
For CCOC(=O)c1c(NC(=S)Nc2ccc(OC)cc2)sc2c1CCC2 the results were KCNQ1 block inactive, Kir21 block 0.67, KCNK3 inh inactive, KCNK9 block inactive, KCNQ1 pot inactive and hERG rescue -16.7.
`CCC1CCCCN1S(=O)(=O)c1ccc(C(=O)Nc2nnc(C3=COCCO3)o2)cc1` (stereo not drawn) gave KCNQ1 block inactive, Kir21 block 0.97, KCNK3 inh inactive, KCNK9 block inactive, KCNQ1 pot inactive and hERG rescue -5.0.
